From PubChem BioAssay AID602408 (Southern Research Specialized Biocontainment Screening …, 2012) come the findings set out here.

For assay [1], the system named is E. coli UTI89 K1 capsule, phage lysis, A600. The assay is described as follows: inhibition of K1F phage lysis of E. coli UTI89, confirmation, bacterial capsule biogenesis project, UTI89 strain, A600 absorbance, round 2 (AID 602408). Put shortly: (§1)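 Material – Escherichia coli K1 strain UTI89, whole bacterial cells · Buffer or medium – LB broth · Probe or stimulus – K1F phage · Dosing – 1% DMSO final · Times – 1.5 h pre-incubation, 2 h phage at 37 °C · Signal – absorbance at 600 nm (OD600) · Evaluation – Capsule-dependent phage lysis from OD600, with pre-phage OD600 flagging growth effects · Replicates – duplicates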

Assay in assay [2]: as above
The note with it: E. coli UTI89 K1 capsule, phage lysis, A600; at 100 µM (top of the series). Put shortly:
as §1

“And” between values parts separate entries of the source, which are not always exact repeats. Identical values can stand only once. The source made the active and inactive calls.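 The calls were made as follows: active = inhibition of phage lysis above 30%; inactive = the rest.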

By IC50 is commonly meant the concentration that inhibits the measured activity by half. For the compound `O=C(Nc1ccncc1F)c1ccc2ncsc2c1`, the half-maximal inhibitory concentration (IC50) in assay [1] is 18.6 µM.
Still for that read-out and setting: next, `O=C(Nc1cc(-c2ccc(C(F)(F)F)cc2)sc1C(=O)O)c1ccc(Br)o1`: 9.74 µM; `Cc1ccc(-c2cc(NC(=O)c3ccc(Br)o3)c(C(=O)O)s2)cc1`: 11.3 µM; `O=C(Nc1cc(-c2ccccc2)sc1C(=O)O)c1cccc(Cl)c1`: 85.5 µM.
Take `O=C(O)c1sc(-c2ccc(OC(F)(F)F)cc2)cc1NC(=O)c1c(F)cccc1F`: the IC50 in assay [1] was 9.77 µM.
Turning to `COc1cc2sc(NC(=O)c3ccc(Br)s3)nc2cc1F`, the inhibition of phage lysis in assay [2] is -6.05% (inactive).
Consider `CCOc1ccc(-c2cc(NC(=O)c3ccc(Br)s3)c(C(=O)O)s2)cc1`, for which the IC50 in assay [1] is 13.9 µM.
On the same count and under the same terms, next, `CCOc1ccc(-c2cc(NC(=O)c3c(F)cccc3F)c(C(=O)O)s2)cc1`: 2.8 µM and 3.73 µM.
Same read-out and setting: next, `O=C(Nc1cc(-c2ccccc2)sc1C(=O)O)c1ccc(Br)o1`: 42.2 µM; `COc1ccc2nc(NC(=O)c3ccc(Br)s3)sc2c1`: 2.33 µM; `CC(C)c1ccc(-c2cc(NC(=O)c3cc4ccccc4o3)c(C(=O)O)s2)cc1`: 23.6 µM.
The same measure, in the same setting: next, `O=C(O)c1sc(-c2ccc(OCC(F)(F)F)cc2)cc1NC(=O)c1c(F)cccc1F`: 2.86 µM; `O=C(O)c1sc(-c2ccc(OCCCC(F)(F)F)cc2)cc1NC(=O)c1c(F)cccc1F`: 10.3 µM; `CCOc1ccc2nc(NC(=O)c3ccc(Br)s3)sc2c1`: 5.06 µM.
On to `O=C(NCc1cc([N+](=O)[O-])ccc1O)c1cccnc1Sc1ccccc1Cl`, for which the IC50 in assay [1] was 14.8 µM.
Consider `O=C(Nc1cc(-c2ccc(OCCC(F)(F)F)cc2)sc1C(=O)O)c1ccc(Br)o1`, for which, in assay [1], the IC50 is 0.84 µM.
Turning to `CC1=NN2C(=N)/C(=C\c3ccc(SCc4ccco4)o3)C(=O)N=C2S1`, the IC50 in assay [1] was 37.9 µM.
For the compound `O=C(Nc1ccnc(Cl)c1)c1ccc2ncsc2c1`, in assay [1], the IC50 is 2.57 µM.
The same measure, in the same setting: next, `CC(C)(C)c1ccc(-c2cc(NC(=O)c3c(F)cccc3F)c(C(=O)O)s2)cc1`: 6.99 µM; `CCCCOc1ccc(-c2cc(NC(=O)c3ccc(Br)o3)c(C(=O)O)s2)cc1`: 0.85 µM.
On the same count and under the same terms, the figure for `CCCc1ccc(-c2cc(NC(=O)c3ccc(Br)o3)c(C(=O)O)s2)cc1` is 1.43 µM.
With `COc1ccc2nc(NC(=O)c3cccs3)sc2c1`, the inhibition of phage lysis in assay [2] was 24% (inactive).
Take `O=C(O)c1sc(-c2ccc(OCCC(F)(F)F)cc2)cc1NC(=O)c1c(F)cccc1F`: the half-maximal inhibitory concentration (IC50) in assay [1] was 0.84 µM.
Regarding `[N-]=[N+]=NCCOc1ccc(-c2cc(NC(=O)c3c(F)cccc3F)c(C(=O)O)s2)cc1`, in assay [1], the IC50 is 17.5 µM.
The same measure, in the same setting: next, `O=C(O)c1sc(-c2ccc(C(F)(F)F)cc2)cc1NC(=O)c1c(F)cccc1F`: 20.9 µM; `Cc1ccc(-c2cc(NC(=O)c3cccc(F)c3)c(C(=O)O)s2)cc1`: 44.5 µM; `CC1(C(=O)O)CCC(C(=O)Nc2ccc3ccccc3c2)C1(C)C` (configuration not stated): 43.9 µM.
With `CCCCOc1ccc(-c2cc(NC(=O)c3c(F)cccc3F)c(C(=O)O)s2)cc1`, the IC50 in assay [1] was less than 0.78 µM.
Same read-out and setting: next, `O=C(Nc1ccnc(Br)c1)c1ccc2ncsc2c1`: 4.26 µM.
On the same count and under the same terms, the figure for `CCOc1ccc(-c2cc(NC(=O)c3c(F)cc(F)cc3F)c(C(=O)O)s2)cc1` is 20 µM; for `O=C(Nc1cc(-c2ccc(OC(F)(F)F)cc2)sc1C(=O)O)c1ccc(Br)o1` it is 4.6 µM; for `O=C(Nc1cc(-c2ccccc2)sc1C(=O)O)c1ccc2c(c1)OCCO2` it is 89.1 µM.
Regarding `O=C(Nc1cc(-c2ccc(OCCCC(F)(F)F)cc2)sc1C(=O)O)c1cc(Br)c(Br)o1`, in assay [2], the inhibition of phage lysis was 12.2% (inactive). Moreover, in assay [1], the IC50 was 32.2 µM.
In the case of `CCOc1ccc(-c2cc(NC(=O)c3cccc(Cl)c3)c(C(=O)O)s2)cc1`, the IC50 in assay [1] was 64.9 µM.
As for `O=C(Nc1ncccc1O)c1ccc2ncsc2c1`, the inhibition of phage lysis in assay [2] is 0.85% (inactive).
Same read-out and setting: next, `O=C(NCc1ccncc1)c1ccc2ncsc2c1`: -2.06% (inactive).
For the compound `O=C(Nc1cc(-c2ccccc2)sc1C(=O)O)c1cccs1`, in assay [1], the IC50 was 68.1 µM.
With `CCCOc1ccc(-c2cc(NC(=O)c3c(F)cc(F)cc3F)c(C(=O)O)s2)cc1`, the IC50 in assay [1] was 8.06 µM.
For `CC(C)c1ccc(-c2cc(NC(=O)c3c(F)cccc3F)c(C(=O)O)s2)cc1`, the IC50 in assay [1] was 5.88 µM.
In the case of `O=C(NC1CCNCC1)c1ccc2ncsc2c1`, the inhibition of phage lysis in assay [2] was -6.19% (inactive).
`CCCc1ccc(-c2cc(NC(=O)c3c(F)cccc3F)c(C(=O)O)s2)cc1`: the IC50 in assay [1] was 2.63 µM.
The same measure, in the same setting: the figure for `CCCCOc1ccc(-c2cc(NC(=O)c3c(F)cc(F)cc3F)c(C(=O)O)s2)cc1` is 6.39 µM; for `CC(C)(C)c1ccc(-c2cc(NC(=O)c3cccc(F)c3)c(C(=O)O)s2)cc1` it is 9.72 µM.
Same read-out and setting: the figure for `CCOc1ccc(-c2cc(NC(=O)c3ccc(Br)o3)c(C(=O)O)s2)cc1` is 4.85 µM.
On to `O=C(NCCc1ccncc1)c1ccc2ncsc2c1`, for which the inhibition of phage lysis in assay [2] was 8.25% (inactive).
Turning to `O=C(Nc1ccnc(F)c1)c1ccc2ncsc2c1`, the IC50 in assay [1] was 4.62 µM.
Consider `CCCCOc1ccc(-c2cc(NC(=O)c3cc(Br)c(Br)o3)c(C(=O)O)s2)cc1`, for which the half-inhibitory concentration (IC50) in assay [1] is 23.3 µM.
On the same count and under the same terms, next, `O=C(ONc1ccc(N=NC(=O)c2ccccc2O)cc1)c1ccccc1`: 2.01 µM; `O=C(O)c1sc(-c2ccc(OCC(F)(F)F)cc2)cc1NC(=O)c1c(F)cc(F)cc1F`: 94.9 µM; `CCOc1ccc(-c2cc(NC(=O)c3ccc(OC)c(OC)c3)c(C(=O)O)s2)cc1`: 59.9 µM.
Turning to `CC(C)c1ccc(-c2cc(NC(=O)c3cccc(F)c3)c(C(=O)O)s2)cc1`, the IC50 in assay [1] is 18.4 µM.
Same read-out and setting: next, `O=C(Nc1cc(-c2ccc(OCCCC(F)(F)F)cc2)sc1C(=O)O)c1ccc(Br)o1`: 1.78 µM; `Cc1ccc(-c2cc(NC(=O)c3c(F)cccc3F)c(C(=O)O)s2)cc1`: 21.3 µM.
Still for that read-out and setting: next, `CCOc1ccc(-c2cc(NC(=O)c3c(F)cccc3C(F)(F)F)c(C(=O)O)s2)cc1`: 52.6 µM.
The same measure, in the same setting: next, `CCCc1ccc(-c2cc(NC(=O)c3c(F)cc(F)cc3F)c(C(=O)O)s2)cc1`: 15.9 µM; `CCCc1ccc(-c2cc(NC(=O)c3cc(Br)c(Br)o3)c(C(=O)O)s2)cc1`: 6.78 µM.
In the case of `COc1cc(NC(=O)c2ccc3ncsc3c2)ccn1`, the IC50 in assay [1] was 7.75 µM.
For `O=C(Nc1ccncc1)c1ccc2ncsc2c1`, the inhibition of phage lysis in assay [2] is 17.9% (inactive). The half-maximal inhibitory concentration (IC50) in assay [1] was 1.05 µM.
On to `O=C(O)c1sc(-c2ccc(OCCCC(F)(F)F)cc2)cc1NC(=O)c1c(F)cc(F)cc1F`, for which the IC50 in assay [1] was 5.53 µM.
For the compound `COc1ccc(-c2cc(NC(=O)c3ccc(Br)o3)c(C(=O)O)s2)cc1`, the concentration for half-maximal inhibition (IC50) in assay [1] is 8.75 µM.
Still for that read-out and setting: the figure for `O=C(Nc1cc(-c2ccc(OCC(F)(F)F)cc2)sc1C(=O)O)c1ccc(Br)o1` is 4.9 µM.
Same read-out and setting: next, `CC(C)c1ccc(-c2cc(NC(=O)c3ccc(Br)o3)c(C(=O)O)s2)cc1`: 2.81 µM.
As to `COc1ccc2nc(NC(=O)c3ccco3)sc2c1`, the inhibition of phage lysis in assay [2] was 0.81% (inactive).
In the case of `CCOc1ccc(-c2cc(NC(=O)c3cccc(F)c3)c(C(=O)O)s2)cc1`, in assay [1], the IC50 was 20.1 µM.
Still for that read-out and setting: next, `O=C(O)c1sc(-c2ccc(OCCC(F)(F)F)cc2)cc1NC(=O)c1c(F)cc(F)cc1F`: 3.11 µM.
